These results are taken from PubChem BioAssay.

Assay [1] in a line: inhibitors of TNFa-induced NFkB p65 translocation, primary screen, imaging, HUVEC, MLSMR starter and 10KST1 sets (AID 438;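 active = inhibition above 20% together with a positive visual image hit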;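 also: compound added about 3h40 before a 20 min TNFalpha stimulation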;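 as to inhibition: signal is the nuclear over cytoplasmic p65 intensity ratio per well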). Conditions: HUVEC TNFa-induced p65 nuclear translocation; cell count: measured here: nuclei count (cytotoxicity indicator), at 2.08 µM; inhibition: at 2 µM, stronger effect = higher value, 0% TNFa-plus-vehicle, 100% no-TNFa wells.
Assay [2] can be described thus: reduction of polyQ htt aggregates in cells – imaging, exon1htt(103Q)mCFP cells, high-content imaging, primary screen (AID 483).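 Also: compound exposure lasted 3 days before fixation.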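 As to nuclei count: percent of the per-plate median nuclei count of sample wells.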 Conditions: exon1htt(103Q)mCFP cell line, aggregate imaging, at 2 µM; inhibition of aggregation: stronger effect = higher value; nuclei count: measured here: cell count, toxicity.
Assay [3] is described as follows: endothelial E-selectin expression blockers – imaging, HUVEC, immunofluorescence, MLSMR starter and 10KST1 sets, primary screen (AID 487;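 active = visually confirmed hit in the image check and inhibition above 20%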;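 as to inhibition: signal is fraction of cell area covered by stained E-selectin grains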;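 as to nuclei count: 100% = median nuclei count of all wells on the same plate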). Conditions: HUVEC TNFalpha-induced E-selectin immunofluorescence imaging, at 2 µM; inhibition: stronger effect = higher value; nuclei count: measured here: cell number, toxicity.
The target of assay [4] is Voltage-gated potassium channel subunit beta-2 (Rattus norvegicus) (UniProt P62483). The experiment in a line: inhibitors of rat Kvbeta2 reductase activity – biochemical, NADPH fluorescence, primary screen (AID 622;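 active = fluorescence slope higher than the sample average by over 3 SD, cut at about -0.22 in these data, passing the limit was not always enough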;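 also: slope of raw intensity against log time taken from 70 to 1610 s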). Conditions: recombinant KvBeta, 4-cyanobenzaldehyde reduction, at 10 µM, stronger effect = higher value.
Voltage-gated potassium channel subunit beta-2 (Rattus norvegicus), sequence (P62483 whole entry, looked up): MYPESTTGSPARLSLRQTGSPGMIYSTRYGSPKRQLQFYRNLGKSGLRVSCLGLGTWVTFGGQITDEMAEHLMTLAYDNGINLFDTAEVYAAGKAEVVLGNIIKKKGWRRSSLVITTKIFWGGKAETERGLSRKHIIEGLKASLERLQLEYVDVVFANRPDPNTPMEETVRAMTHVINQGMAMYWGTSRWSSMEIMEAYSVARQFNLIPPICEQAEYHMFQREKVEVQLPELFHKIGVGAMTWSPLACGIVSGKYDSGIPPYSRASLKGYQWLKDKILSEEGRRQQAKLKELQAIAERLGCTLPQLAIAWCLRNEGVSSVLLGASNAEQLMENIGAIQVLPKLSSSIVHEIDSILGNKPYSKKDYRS
Assay [5] shares this target. The assay is described as follows: enhancers of rat Kvbeta2 NADPH turnover – biochemical, NADPH fluorescence, primary screen (AID 623;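 active = NADPH fluorescence slope more negative than the mean of all samples by about 3 SD, 99.7% confidence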;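 also: fluorescence intensity change per second fitted from 20 to 320 s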). Conditions: Recombinant KvBeta, NADPH fluorescence decrease slope, 10 min; at 10 µM; stronger effect = lower value.
The target of assay [6] is Muscarinic acetylcholine receptor M4 (Homo sapiens) (UniProt P08173). The experiment in a line: M4-linked GIRK flux change, two-sided – cell-based, HEK293 M4/GIRK, thallium flux, BTC-AM, M4 allosteric agonist project, primary screen (AID 625;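 active = fluorescence slope after compound addition differing from the mean of all tested samples at 99.7% confidence, mostly higher but some lower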;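 also: thallium influx through GIRK channels coupled to M4 in HEK293 cells with BTC-AM dye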). The settings on record: at 10 µM, actives lie on both sides. The method, boiled down:
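Material: HEK293 cells with M4 receptor and GIRK channels; Times: cells overnight at 37 °C, BTC-AM loading 1 h, reads 2 min total; Technique: kinetic BTC-AM fluorescence sampled at 1 Hz, 10 s pre-addition baseline; Read-out basis: slope over 15–24 s of trace normalized to starting intensity; Controls: carbachol positive, DMSO negative.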

Assay [7] in a line: blockers of RIG-like receptor reporter activation – cell-based, Sendai virus stimulus, luciferase, 10K MLSCN set, TLR/RLR signaling modifier project, primary screen (AID 602276;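 active = inhibition at or above 50% at 10 µM; inactive = inhibition below 50%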;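 also: firefly luciferase from ISG56 promoter only with Renilla not read in this screen; 0% = Sendai virus plus DMSO and 100% = medium plus DMSO without virus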). The settings on record: HEK293 RL24 IRF3 luciferase reporter, at 10 µM, stronger effect = higher value. In general terms: Reporter assays use an easily measured gene product as a stand-in for the process of interest.

Assay [8] is described as follows: TLR3 IRF3 reporter activation blockers – cell-based, poly I:C stimulus, luciferase, 10K MLSCN set, primary screen (AID 602277;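 active = inhibition of the reporter signal at or above 50%; inactive = inhibition below 50%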). Conditions: HEK293-TLR3 RL24 IRF3 luciferase reporter, at 10 µM, stronger effect = higher value.

Activity calls are given as the source filed them.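 The calls were made as follows, unless noted: active = visual image review flags a hit and inhibition of aggregation exceeds 20%; inconclusive = visual hit but inhibition at or below 20%; inactive = no hit on visual image review.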

Muscarinic acetylcholine receptor M4 (Homo sapiens), sequence (P08173 whole entry, looked up): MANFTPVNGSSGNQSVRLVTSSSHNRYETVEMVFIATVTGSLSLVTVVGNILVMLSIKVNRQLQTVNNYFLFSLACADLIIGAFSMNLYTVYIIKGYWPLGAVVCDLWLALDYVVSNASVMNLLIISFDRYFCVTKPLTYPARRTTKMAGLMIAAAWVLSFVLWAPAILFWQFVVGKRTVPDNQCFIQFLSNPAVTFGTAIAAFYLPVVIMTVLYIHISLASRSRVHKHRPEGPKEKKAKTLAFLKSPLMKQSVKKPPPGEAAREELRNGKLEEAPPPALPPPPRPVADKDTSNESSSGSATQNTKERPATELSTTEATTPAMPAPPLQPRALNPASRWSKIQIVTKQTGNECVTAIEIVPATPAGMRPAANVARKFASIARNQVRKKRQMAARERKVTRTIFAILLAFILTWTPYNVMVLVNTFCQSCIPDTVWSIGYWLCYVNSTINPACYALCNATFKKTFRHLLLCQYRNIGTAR

On to `CC(C)(C)N=C1NC(=NC(C)(C)C)c2ccccc21`, for which the cell count in assay [1] turned out to be 716. The inhibition in assay [1] was 2.3% (inactive); in assay [3], -18.9% (inactive); in assay [7], 5.9% (inactive); in assay [8], 5.38% (inactive). In assay [2], the inhibition of aggregation was -5.7% (inactive). Besides, the values for the nuclei count in assay [2] and in assay [3] were 106% and 107%, respectively. The fluorescence slope in assay [4] is -0.525 (inactive); in assay [6], 0.00395 (inactive). Also, the NADPH fluorescence slope in assay [5] is -7.9e-06 (inactive).

Turning to `c1nnc(NC2=NCCCCC2)s1`, in assay [1], the cell count turned out to be 630. Besides, the inhibition in assay [1] was -18.3% (inactive); in assay [3] it was 33.9% (inactive); in assay [7], -16.9% (inactive); in assay [8] it was -29.4% (inactive). Moreover, in assay [2], the inhibition of aggregation was 0.1% (inactive). Further, the nuclei count in assay [2] was found to be 105%; in assay [3], 124%. Besides, the fluorescence slope was -0.346 (inactive) in assay [4] and 0.00597 (inactive) in assay [6]. Further, the NADPH fluorescence slope in assay [5] was -1.1e-05 (inactive).

`CCOc1cc(C)c(Cl)cc1S(=O)(=O)N(C)C`: the cell count in assay [1] was found to be 682. Moreover, the inhibition in assay [1] is -14.7% (inactive); in assay [3], -5.4% (inactive); in assay [7] it was 20.4% (inactive); in assay [8], 22.4% (inactive). Also, the inhibition of aggregation in assay [2] is -26.4% (inactive). Further, the nuclei count in assay [2] turned out to be 113%; in assay [3], 99.4%. Besides, the fluorescence slope was -0.565 (inactive) in assay [4] and 0.00578 (inactive) in assay [6]. For the same molecule, the NADPH fluorescence slope in assay [5] is -5.1e-05 (inactive).

Turning to `O=c1cc(COn2nnc3ccc(C(F)(F)F)cc32)nc2sccn12`, the cell count in assay [1] worked out at 379. The inhibition is -22% (inactive) in assay [1], -51.6% (inactive) in assay [3], -2.54% (inactive) in assay [7] and 14.9% (inactive) in assay [8]. Further, the inhibition of aggregation in assay [2] was -2.2% (inactive). For the same molecule, the nuclei count worked out at 109% in assay [2] and 141% in assay [3]. The fluorescence slope in assay [4] was -0.478 (inactive); in assay [6] it was 0.00817 (inactive). For the same molecule, in assay [5], the NADPH fluorescence slope is 3.2e-05 (inactive).

For `CCC(C)c1ccc(NC(=O)C2CC2)cc1` (stereo not drawn), the cell count in assay [1] is 466. For the same molecule, the inhibition in assay [1] was -11.6% (inactive); in assay [3] it was -74.9% (inactive); in assay [7], -20.4% (inactive); in assay [8] it was -80.1% (inactive). In assay [2], the inhibition of aggregation is -13.6% (inactive). Further, the nuclei count in assay [2] was determined as 110%; in assay [3] it was 118%. Besides, the fluorescence slope in assay [4] is -0.569 (inactive); in assay [6], 0.00602 (inactive). Also, the NADPH fluorescence slope in assay [5] was -4.3e-05 (inactive).

Turning to `O=C(O)c1ccccc1C(=O)Nc1ccccc1`, in assay [1], the cell count is 476. Also, the inhibition in assay [1] was -6% (inactive); in assay [3], -88.4% (inactive); in assay [7] it was 5.22% (inactive); in assay [8], 8.4% (inactive). In assay [2], the inhibition of aggregation was -8.6% (inactive). For the same molecule, the nuclei count in assay [2] worked out at 82.7%; in assay [3], 143%. Further, the fluorescence slope in assay [4] was -0.5 (inactive); in assay [6], 0.00478 (inactive). The NADPH fluorescence slope in assay [5] is -0.000287 (inactive).

Regarding `Cc1cc2c(nn1)CCC/C2=N\O`, the cell count in assay [1] worked out at 350. For the same molecule, the inhibition is 4.3% (inactive) in assay [1], 14.6% (inactive) in assay [3], 17.4% (inactive) in assay [7] and 19.5% (inactive) in assay [8]. Moreover, the inhibition of aggregation in assay [2] was 9.7% (inactive). Moreover, the nuclei count in assay [2] was found to be 99.1%; in assay [3], 110%. Also, the fluorescence slope was -0.552 (inactive) in assay [4] and 0.00403 (inactive) in assay [6]. In assay [5], the NADPH fluorescence slope is 2.3e-05 (inactive).

In the case of `O=C(CN1C(=O)c2ccccc2C1=O)NCC1COc2ccccc2O1` (stereo not drawn), the cell count in assay [1] is 403. Also, the inhibition in assay [1] was -0.8% (inactive); in assay [3], 50.3% (inactive); in assay [7], -12.5% (inactive); in assay [8] it was -10.2% (inactive). Besides, in assay [2], the inhibition of aggregation was 12.6% (inactive). Further, the nuclei count in assay [2] is 101%; in assay [3], 75.3%. The fluorescence slope in assay [4] was -0.477 (inactive); in assay [6], 0.00703 (inactive). The NADPH fluorescence slope in assay [5] is 9.2e-05 (inactive).

As to `Cc1ccccc1NC(=O)C1CCN(c2cnccn2)CC1`, the cell count in assay [1] worked out at 304. Besides, the inhibition in assay [1] was 2.2% (inactive); in assay [3], -42.9% (inactive); in assay [7], 5.1% (inactive); in assay [8], 15.6% (inactive). Further, the inhibition of aggregation in assay [2] was -10.2% (inactive). The nuclei count in assay [2] is 86.3%; in assay [3] it was 111%. For the same molecule, the figures for the fluorescence slope in assay [4] and in assay [6] were -0.543 (inactive) and 0.00512 (inactive), respectively. Besides, the NADPH fluorescence slope in assay [5] was -1.5e-06 (inactive).

For the molecule `c1ccc2c(-c3nc(C4CCCCC4)no3)cc(-c3ccncc3)nc2c1`, in assay [1], the cell count stood at 570. Further, the inhibition was -12.8% (inactive) in assay [1], 48.8% (inactive) in assay [3], 11.5% (inactive) in assay [7] and 1.56% (inactive) in assay [8]. Also, in assay [2], the inhibition of aggregation is 17.4% (inactive). Also, the figures for the nuclei count in assay [2] and in assay [3] were 73.3% and 58.9%, respectively. Further, the fluorescence slope in assay [4] is -0.535 (inactive); in assay [6] it was 0.00839 (inactive). In assay [5], the NADPH fluorescence slope was -1.6e-05 (inactive).

As for `CC1Cc2ccccc2N1C(=O)Cc1cccs1` (stereo not drawn), in assay [1], the cell count is 275. For the same molecule, the inhibition in assay [1] is -3.1% (inactive); in assay [3], 18.4% (inactive); in assay [7] it was 7.14% (inactive); in assay [8], -1.13% (inactive). For the same molecule, in assay [2], the inhibition of aggregation was 33.8% (inactive). Besides, the nuclei count in assay [2] was 74.7%; in assay [3], 93.7%. Also, the results for the fluorescence slope in assay [4] and in assay [6] were -0.504 (inactive) and 0.00407 (inactive), respectively. Also, the NADPH fluorescence slope in assay [5] was -3.6e-05 (inactive).

For `CCCCCCn1c(SCCCC)nc2c1c(=O)[nH]c(=O)n2C`, the cell count in assay [1] amounted to 384. In addition, the inhibition in assay [1] was -8% (inactive); in assay [3] it was -10.4% (inactive); in assay [7] it was 0.691% (inactive); in assay [8], 10.6% (inactive). In assay [2], the inhibition of aggregation is -12.5% (inactive). For the same molecule, the nuclei count stood at 101% in assay [2] and 104% in assay [3]. Besides, the fluorescence slope in assay [4] was -0.543 (inactive); in assay [6], 0.00572 (inactive). Further, in assay [5], the NADPH fluorescence slope is -3.9e-05 (inactive).

Turning to `C=CCNC(=O)CNS(=O)(=O)c1ccc(F)cc1`, in assay [1], the cell count worked out at 443. Further, the inhibition in assay [1] was -2.6% (inactive); in assay [3], 36.9% (inactive); in assay [7] it was 19.3% (inactive); in assay [8], 45.8% (inactive). Also, the inhibition of aggregation in assay [2] was 11.8% (inactive). Moreover, the nuclei count in assay [2] worked out at 73.9%; in assay [3], 88%. Besides, the figures for the fluorescence slope in assay [4] and in assay [6] were -0.592 (inactive) and 0.00626 (inactive), respectively. In assay [5], the NADPH fluorescence slope is 1e-05 (inactive).

Usually inhibition stands for the drop in the measured response relative to a control, in per cent.
